Experimental data from different studies.
Compare with care: the assays were run in different laboratories.
Sample: plasma

| Compound | test system | setting | AUC(0-t) |
| --- | --- | --- | --- |
| FC(F)(F)c1ccc(CNc2ccc(Cc3c[nH]c4ncc(Cl)cc34)cn2)cn1 | human | oral, 1600 mg, multiple doses, patients | 28700 ng·h/mL |
| COC(=O)N[C@@H](C)CNc1nccc(-c2cn(C(C)C)nc2-c2cc(Cl)cc(NS(C)(=O)=O)c2F)n1 | human | oral, 50 mg, single dose | 1900 ng·h/mL |
| C=CC(=O)N1CCC(Oc2cc3c(Nc4ccc(Cl)c(Cl)c4F)ncnc3cc2OC)CC1 | human | oral, 16 mg, single dose, fed | 474 ng·h/mL |
| Cc1nc(NC(=O)N2CCC[C@H]2C(N)=O)sc1-c1ccnc(C(C)(C)C(F)(F)F)c1 | human | oral, 350 mg, patients | 27600 ng·h/mL |
| NS(=O)(=O)c1ccc(NC(=O)Nc2ccc(F)cc2)cc1 | human | oral, 500 mg, multiple doses, once daily | 62200 ng·h/mL |
| CO[C@@H]1[C@H](OC(=O)N2CC(CCN3CCOCC3)C2)CC[C@]2(CO2)[C@H]1[C@@]1(C)O[C@@H]1CC=C(C)C | human | subcutaneous, 2.4 mg, single dose, healthy volunteers | 8.07 ng·h/mL |
| CCOc1cc([C@@H](CS(C)(=O)=O)N2C(=O)c3cccc(NC(C)=O)c3C2=O)ccc1OC | human | oral, 30 mg, single dose, healthy volunteers | 2190 ng·h/mL |
| COCCOc1cnc2ccn([C@H](C)c3nnc4c(F)cc(-c5cnn(C)c5)cn34)c(=O)c2c1 | human | oral, 25 mg, multiple doses, once daily, patients | 5990 ng·h/mL |
| C#Cc1cccc(Nc2ncnc3cc(OCCOC)c(OCCOC)cc23)c1 | human | oral, 50 mg, patients | 12.5 µM·h |
| C[C@@]1(c2cc(NC(=O)c3ccc(C#N)cn3)ccc2F)C=CSC(N)=N1 | human | oral, 150 mg, single dose | 14300 ng·h/mL |
| COc1ccc([C@@H]2CN(C(=O)[C@@H](O)CO)C[C@@]2(C)[C@@H](C)O)cc1OC1CN(c2ccc(C)cn2)C1 | human | oral, 0.1 mg, single dose, healthy volunteers | 52.7 ng·h/mL |
| Nc1cc(C(F)(F)F)c(-c2cc(N3CCOCC3)nc(N3CCOCC3)n2)cn1 | human | oral, 25 mg/day, patients | 2060 ng·h/mL |
| Oc1cc(O)c2c(c1)O[C@@H](c1ccc(O)c(O)c1)[C@@H](O)C2 | human | oral, 10 mg, single dose | 4.6 ng·h/mL |
| CC(C)(O)c1ccccc1-c1ccc2[nH]c(/C=C/c3ccc(C(F)(F)F)cc3)nc2c1 | male human | oral, 120 mg, single dose, fasted, healthy volunteers | 13100 ng·h/mL |
| OC[C@H]1O[C@@H](c2ccc(Cl)c(Cc3ccc(O[C@H]4CCOC4)cc3)c2)[C@H](O)[C@@H](O)[C@@H]1O | human | oral, 10 mg, single dose | 1.63 µM·h |
| COc1cc2c(cc1OC)CN(CCc1ccc(NC(=O)c3cc(OC)c(OC)cc3NC(=O)c3cnc4ccccc4c3)cc1)CC2 | human | intravenous, 2 mg/kg, patients | 11.9 µM·h |
| COc1cc2c(Nc3ccc(Br)cc3F)ncnc2cc1OCC1CCN(C)CC1 | human | oral, 65 mg/m², multiple doses, patients | 18900 ng·h/mL |
| C[C@@H](Oc1ccc(S(C)(=O)=O)cc1C(=O)N1C[C@@H]2C[C@]2(c2cc(C(F)(F)F)on2)C1)C(F)(F)F | human | oral, 25 mg, fasted, tablet | 8.7 µM·h |
| CO[C@H]1CC[C@H](N2C(=O)CNc3ncc(-c4ccc(C(C)(C)O)nc4)nc32)CC1 | human | oral, 7.5 mg, patients | 319 ng·h/mL |
| C[C@@H](Nc1cc(F)cc(F)c1)c1cc(C(=O)N(C)C)cc2c(=O)cc(N3CCOCC3)oc12 | human | oral, 180 mg, single dose, patients | 6710 ng·h/mL |
| CC(C)n1cc(C#N)c2cc(-n3cc(C(=O)O)cn3)ccc21 | human | oral, 25 mg, single dose, fasted, healthy volunteers | 5010 ng·h/mL |
| CCNCCCNC/C=C\CNCCCNCC | human | intravenous, 150 mg, patients, infusion | 473 ng·h/mL |
| O=C(/C=C/c1cccc(S(=O)(=O)Nc2ccccc2)c1)NO | human | intravenous, 2000 mg/m², patients | 85200 ng·h/mL |
| COc1cc(N2CCC(N3CCN(C)CC3)CC2)ccc1Nc1ncnc(Nc2ccccc2S(=O)(=O)C(C)C)n1 | human | oral, 325 mg, multiple doses, patients | 23100 ng·h/mL |
| CCCCC1=NC2(CCCC2)C(=O)N1Cc1ccc(-c2ccccc2S(=O)(=O)Nc2noc(C)c2C)c(COCC)c1 | human | oral, 800 mg, single dose, fed, healthy volunteers, tablet | 169000 ng·h/mL |
| CC(C)c1nc(N(C)S(C)(=O)=O)nc(-c2ccc(F)cc2)c1/C=C/[C@@H](O)C[C@@H](O)CC(=O)O | human | oral, 20 mg | 48.6 ng·h/mL |
| CNCC[C@H](Oc1cccc2ccccc12)c1cccs1 | female human | oral, 30 mg, multiple doses, once daily | 135 ng·h/mL |
